Measurements from ChEMBL document CHEMBL1132354, “Novel antidiabetic and hypolipidemic agents. 5. Hydroxyl versus benzyloxy containing chroman derivatives” (J Med Chem, 1999).

Key:
[1] = The Tmax value in female wistar rat at 100 mg/kg, p.o. dose; assay type: ADME, organism-based; design: dose 100 mg/kg, route oral; conditions: in vivo, po
Summary of the method: (§1)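 Wistar rats, 200–225 g, fasted 12 h with free access to water and fed 3 h after dosing. Single dose of 100 mg/kg p.o. given as a 0.5% CMC suspension. Retro-orbital blood, 0.4 mL, taken into heparinized tubes at several time points. Plasma drug measured by HPLC with fluorescence detection on a C18 column. Parameters from noncompartmental analysis, AUC by trapezoidal rule. Four rats per group, mean ± SD.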

[2] = The half life value in male wistar rat at 100 mg/kg, p.o. dose; assay type: ADME, organism-based; design: dose 100 mg/kg, route oral; conditions: in vivo, po; summary of the method: as §1
Rattus norvegicus [3] = experiment: (§2) The AUC(0-infinitive) value in female wistar rat at 100 mg/kg, p.o. dose; assay type: ADME, organism-based; design: time infinity, dose 100 mg/kg, route oral; unit not given here; conditions: in vivo, po; summary of the method: as §1
[4] = The Tmax value in male wistar rat at 100 mg/kg, p.o. dose; assay type: ADME, organism-based; design: dose 100 mg/kg, route oral; conditions: in vivo, po; summary of the method: as §1
Mus musculus [5] = experiment: The compound was tested for percent reduction in plasma glucose after 6 days of treatment at a dose of 100 mg/kg/day in mice; assay type: functional
Summary of the method: (§3)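 Male C57BL/KsJ-db/db mice, 8 weeks old, chow ad libitum, grouped by similar starting plasma glucose (n = 4–6 per group). Dosed orally by gavage in 0.5% CMC vehicle (10 mL/kg) daily for 6 days. Retro-orbital blood taken 1 h post-dose on days 0 and 6. Plasma glucose and triglyceride measured with kits. % reduction = {1−[(TT/OT)/(TC/OC)]}×100 versus vehicle controls, mean ± SE.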

[6] = The Cmax value in female wistar rat at 100 mg/kg, p.o. dose; assay type: ADME, organism-based; design: dose 100 mg/kg, route oral; conditions: in vivo, po; summary of the method: as §1
[7] = The Kel value in female wistar rat at 100 mg/kg, p.o. dose; assay type: ADME, organism-based; design: dose 100 mg/kg, route oral; conditions: in vivo, po; summary of the method: as §1
[8] = biological target: T1, Peroxisome proliferator-activated receptor alpha (Homo sapiens) (UniProt Q07869); experiment: Fold activation against Peroxisome proliferator activated receptor alpha (50 uM)
T1 sequence (whole entry): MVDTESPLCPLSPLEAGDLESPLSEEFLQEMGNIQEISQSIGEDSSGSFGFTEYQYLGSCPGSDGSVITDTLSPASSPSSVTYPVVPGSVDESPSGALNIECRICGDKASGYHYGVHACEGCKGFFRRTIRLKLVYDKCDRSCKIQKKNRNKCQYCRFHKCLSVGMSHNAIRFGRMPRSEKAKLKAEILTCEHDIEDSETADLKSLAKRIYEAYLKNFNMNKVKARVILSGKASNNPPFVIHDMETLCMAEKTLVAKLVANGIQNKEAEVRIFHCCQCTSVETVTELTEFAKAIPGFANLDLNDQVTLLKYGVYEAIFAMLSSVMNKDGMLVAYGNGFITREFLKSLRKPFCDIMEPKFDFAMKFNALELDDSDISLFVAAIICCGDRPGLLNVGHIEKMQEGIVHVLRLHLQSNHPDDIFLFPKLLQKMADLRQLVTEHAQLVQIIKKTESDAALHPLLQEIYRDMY
Summary of the method: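 GAL4 fusion of human PPARα LBD (aa 167–468) with a GAL4-response-element luciferase reporter, transiently transfected into HEK-293 cells. Cells kept in DMEM with 10% delipidated serum, seeded 43 h post-transfection, then treated at 50 μM. DMSO (1:1000) served as blank. Luciferase read as fold activation over untreated cells. Mean of three to four experiments.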

[9] = The Cmax value in male wistar rat at 100 mg/kg, p.o. dose; assay type: ADME, organism-based; design: dose 100 mg/kg, route oral; conditions: in vivo, po; summary of the method: as §1
Rattus norvegicus [10] = experiment: The AUC(0-infinitive) value in male wistar rat at 100 mg/kg, p.o. dose; assay type: ADME, organism-based; design: time infinity, dose 100 mg/kg, route oral; conditions: in vivo, po; summary of the method: as §1
[11] = The Kel value in male wistar rat at 100 mg/kg, p.o. dose; assay type: ADME, organism-based; design: dose 100 mg/kg, route oral; conditions: in vivo, po; summary of the method: as §1
Mus musculus [12] = experiment: The compound was tested for percent reduction in plasma triglyceride after 6 days of treatment at a dose of 100 mg/kg/day in mice; assay type: functional; summary of the method: as §3
[13] = The half life value in female wistar rat at 100 mg/kg, p.o. dose; assay type: ADME, organism-based; design: dose 100 mg/kg, route oral; conditions: in vivo, po; summary of the method: as §1
Rattus norvegicus [14] = experiment: The AUC(0-t)value in male wistar rat at 100 mg/kg, p.o. dose; assay type: ADME, organism-based; design: dose 100 mg/kg, route oral; conditions: in vivo, po; summary of the method: as §1
Rattus norvegicus [15] = experiment: (§4) The AUC(0-t)value in female wistar rat at 100 mg/kg, p.o. dose; assay type: ADME, organism-based; design: dose 100 mg/kg, route oral; unit not given here; conditions: in vivo, po; summary of the method: as §1
Mus musculus [16] = experiment: The compound was tested for percent reduction in plasma glucose after 6 days of treatment at a dose of 100 mg/kg/day (oral gavage) in mice; assay type: functional; summary of the method: as §3
Mus musculus [17] = experiment: The compound was tested for percent reduction in plasma triglyceride after 6 days of treatment at a dose of 100 mg/kg/day (oral gavage) in mice; assay type: functional; summary of the method: as §3
Mus musculus [18] = experiment: The compounds(3:7) were tested for percent reduction in plasma glucose after 6 days of treatment at 200 mg/kg/day(oral gavage) in mice; assay type: functional; summary of the method: as §3
Mus musculus [19] = experiment: The compounds(21:4) were tested for percent reduction in plasma glucose after 6 days of treatment at 200 mg/kg/day(oral gavage) in mice; assay type: functional; summary of the method: as §3
Rattus norvegicus [20] = experiment: as §2; assay type: ADME, organism-based; design: time infinity, dose 100 mg/kg, route oral; conditions: in vivo, po; summary of the method: as §1
Rattus norvegicus [21] = experiment: The AUC(0-t)value in female wistar rat at 100 mg/kg, p.o. dose […]; assay type: ADME, organism-based; design: dose 100 mg/kg, route oral; conditions: in vivo, po
Mus musculus [22] = experiment: The compound was tested for percent reduction in plasma glucose after 6 days of treatment at a dose of 200 mg/kg/day (oral gavage) in mice; assay type: functional; summary of the method: as §3
Rattus norvegicus [23] = experiment: as §4; assay type: ADME, organism-based; design: dose 100 mg/kg, route oral; conditions: in vivo, po; summary of the method: as §1
Mus musculus [24] = experiment: The compound was tested for percent reduction in plasma triglyceride after 6 days of treatment at 100 mg/kg/day in mice; assay type: functional; summary of the method: as §3
Mus musculus [25] = experiment: The compound was tested for percent reduction in plasma glucose after 6 days of treatment at 30 mg/kg/day in mice; assay type: functional; summary of the method: as §3
Mus musculus [26] = experiment: The compound was tested for percent reduction in plasma triglyceride after 6 days of treatment at 30 mg/kg/day; assay type: functional; summary of the method: as §3
Mus musculus [27] = experiment: The compound was tested for percent reduction in plasma triglyceride after 6 days of treatment at 30 mg/kg/day in mice; assay type: functional; summary of the method: as §3
Mus musculus [28] = experiment: The compound was tested for percent reduction in plasma triglyceride after 6 days of treatment at a dose of 200 mg/kg/day (oral gavage) in mice; assay type: functional; summary of the method: as §3

Cc1c(C)c2c(c(C)c1OCc1ccccc1)CCC(C)(COc1ccc(CC3SC(=O)NC3=O)cc1)O2 (configuration not stated)
Tmax [1]: 3.33 h
half-life [2]: 5.78 h
AUC (Rattus norvegicus [3]): 29.76
Tmax [4]: 4.33 h
Reduction (Mus musculus [5]): 64%
Cmax [6]: 1830 ng/mL
k el [7]: 2.22e-05 s⁻¹
Fold activation [8]: 1.79
Cmax [9]: 2170 ng/mL
AUC (Rattus norvegicus [10]): 21.02 µg/h/mL
k el [11]: 3.33e-05 s⁻¹
Reduction (Mus musculus [12]): 34%
half-life [13]: 9.27 h
AUC (Rattus norvegicus [14]): 14.26 µg/h/mL
AUC (Rattus norvegicus [15]): 15.83

Cc1c(C)c2c(c(C)c1OCc1ccccc1)CCC(C)(COc1ccc(/C=C3\SC(=O)NC3=O)cc1)O2 (configuration not stated)
Tmax [1]: 4.33 h
AUC (Rattus norvegicus [3]): 18.5
Reduction (Mus musculus [16]): 39%
Reduction (Mus musculus [17]): 38%
Cmax [6]: 1090 ng/mL
k el [7]: 1.94e-05 s⁻¹
Fold activation [8]: 0.67
half-life [13]: 10.4 h
AUC (Rattus norvegicus [15]): 14.4

Cc1c(C)c2c(c(C)c1OCc1ccccc1)CCC(C)(CN1CCC[C@@H](Oc3ccc(/C=C4\SC(=O)NC4=O)cc3)C1)O2.Cc1c(C)c2c(c(C)c1OCc1ccccc1)CCC(C)(CN1CCC[C@H]1COc1ccc(/C=C3\SC(=O)NC3=O)cc1)O2 (some centres not stated)
Reduction (Mus musculus [18]): 53%
Reduction (Mus musculus [19]): 52%

Cc1c(C)c2c(c(C)c1O)CCC(C)(COc1ccc(/C=C3\SC(=O)NC3=O)cc1)O2 (configuration not stated)
Tmax [1]: 1.75 h
AUC (Rattus norvegicus [3]): 3.12
Reduction (Mus musculus [16]): 62%
Reduction (Mus musculus [17]): 26%
Cmax [6]: 680 ng/mL
k el [7]: 6.94e-05 s⁻¹
Fold activation [8]: 0.58
half-life [13]: 2.82 h
AUC (Rattus norvegicus [15]): 2.44

Cc1c(C)c2c(c(C)c1O)CCC(C)(CN(C)CCOc1ccc(/C=C3\SC(=O)NC3=O)cc1)O2 (configuration not stated)
Tmax [1]: 1.38 h
AUC (Rattus norvegicus [20]): 44.94 µg/h/mL
AUC (Rattus norvegicus [21]): 44.2 µg/h/mL
Cmax [6]: 9920 ng/mL
k el [7]: 0.000106 s⁻¹
Reduction (Mus musculus [22]): 36%

Cc1c(C)c2c(c(C)c1OCc1ccccc1)CCC(C)(CN(C)CCOc1ccc(/C=C3\SC(=O)NC3=O)cc1)O2 (configuration not stated)
Tmax [1]: 3.25 h
AUC (Rattus norvegicus [20]): 34.49 µg/h/mL
Cmax [6]: 4120 ng/mL
k el [7]: 4.17e-05 s⁻¹
Reduction (Mus musculus [22]): 45%
half-life [13]: 4.87 h
AUC (Rattus norvegicus [23]): 27.47 µg/h/mL

Cc1c(C)c2c(c(C)c1O)CCC(C)(CN1CCC[C@H]1COc1ccc(/C=C3\SC(=O)NC3=O)cc1)O2 (some centres not stated)
Reduction (Mus musculus [16]): 37%
Reduction (Mus musculus [24]): 36%

Cc1c(C)c2c(c(C)c1OCc1ccccc1)CCC(C)(CN1CCC[C@H]1COc1ccc(/C=C3\SC(=O)NC3=O)cc1)O2 (some centres not stated)
Reduction (Mus musculus [25]): 41%
Reduction (Mus musculus [16]): 68%
Reduction (Mus musculus [26]): 26%

Cc1c(C)c2c(c(C)c1OCc1ccccc1)CCC(C)(CN1CCC[C@H]1COc1ccc(CC3SC(=O)NC3=O)cc1)O2 (some centres not stated)
Reduction (Mus musculus [25]): 23%
Reduction (Mus musculus [16]): 26%

Cc1c(C)c2c(c(C)c1OCc1ccccc1)CCC(C)(CN1CCC[C@H]1COc1ccc(CC3SC(=O)NC3=O)cc1)O2.Cl (some centres not stated)
Reduction (Mus musculus [25]): 12%

Cc1c(C)c2c(c(C)c1OCc1ccccc1)CCC(C)(CN1CCC[C@H]1COc1ccc(/C=C3\SC(=O)[N-]C3=O)cc1)O2.[Na+] (some centres not stated)
Reduction (Mus musculus [25]): 8%
Reduction (Mus musculus [27]): 58%

Cc1c(C)c2c(c(C)c1OCc1ccccc1)CCC(C)(CN1CCC[C@@H](Oc3ccc(/C=C4\SC(=O)NC4=O)cc3)C1)O2 (some centres not stated)
Reduction (Mus musculus [16]): 5%
Reduction (Mus musculus [24]): 24%

Cc1c(C)c2c(c(C)c1OCc1ccccc1)CCC(C)(CN1CCC[C@H]1COc1ccc(CC3SC(=O)[N-]C3=O)cc1)O2.[Na+] (some centres not stated)
Reduction (Mus musculus [25]): 36%
Reduction (Mus musculus [27]): 66%

Cc1c(C)c2c(c(C)c1O)CCC(C)(COc1ccc(CC3SC(=O)NC3=O)cc1)O2 (configuration not stated) [TROGLITAZONE]
Reduction (Mus musculus [28]): 50%
half-life [2]: 3.9 h
Tmax [4]: 2 h
Reduction (Mus musculus [5]): 26%
Reduction (Mus musculus [22]): 24%
Cmax [9]: 770 ng/mL
AUC (Rattus norvegicus [10]): 5.68 µg/h/mL
k el [11]: 5.28e-05 s⁻¹
AUC (Rattus norvegicus [14]): 5.09 µg/h/mL

Cc1c(C)c2c(c(C)c1O)CCC(C)(CN(C)CCOc1ccc(CC3SC(=O)NC3=O)cc1)O2 (configuration not stated)
Reduction (Mus musculus [22]): 3%
